Measured values: ChEMBL document CHEMBL3232883, “Triaryl-substituted Schiff bases are high-affinity subtype-selective ligands for the estrogen receptor” (J Med Chem, 2014)
Active and inactive are the calls of the source. The calls are words filed in the database; no cut-off is given here.

Tests used:
[1] = molecular target: T1, Estrogen receptor (Homo sapiens) (UniProt P03372); experiment: Displacement of [3H]-estradiol from human full-length ERalpha after 18 to 24 hrs by competitive radiometric binding assay relative to estradiol
T1 sequence (whole entry): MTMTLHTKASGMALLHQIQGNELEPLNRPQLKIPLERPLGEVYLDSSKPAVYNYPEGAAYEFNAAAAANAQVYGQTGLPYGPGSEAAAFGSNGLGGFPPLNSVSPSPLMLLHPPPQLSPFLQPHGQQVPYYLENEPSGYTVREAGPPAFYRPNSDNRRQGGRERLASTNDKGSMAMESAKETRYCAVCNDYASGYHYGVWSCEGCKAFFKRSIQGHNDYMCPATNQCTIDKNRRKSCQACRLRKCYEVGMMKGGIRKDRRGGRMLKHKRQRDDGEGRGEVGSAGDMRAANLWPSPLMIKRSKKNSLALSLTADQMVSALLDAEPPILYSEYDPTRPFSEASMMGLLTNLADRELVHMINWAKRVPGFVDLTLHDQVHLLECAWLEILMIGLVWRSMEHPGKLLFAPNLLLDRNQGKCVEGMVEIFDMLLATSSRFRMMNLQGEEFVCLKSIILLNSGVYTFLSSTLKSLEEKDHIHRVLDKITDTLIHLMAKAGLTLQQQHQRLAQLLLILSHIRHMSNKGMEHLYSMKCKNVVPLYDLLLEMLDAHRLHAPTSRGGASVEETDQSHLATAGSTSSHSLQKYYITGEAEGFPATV

Estrogen receptor beta [2] = molecular target: T2, Estrogen receptor beta (Homo sapiens, UniProt Q92731); experiment: Displacement of [3H]-estradiol from human full-length ERbeta after 18 to 24 hrs by competitive radiometric binding assay relative to estradiol
Homo sapiens = species: Homo sapiens; experiment: Selectivity ratio of RBA for human full length ERbeta to RBA for human full-length ERalpha
Estrogen receptor = molecular target: T3, Estrogen receptor (Homo sapiens, UniProt P03372); experiment: Agonist activity at ERalpha (unknown origin) expressed in human HepG2 cells assessed as transcriptional activation after 24 hrs by ERE-luciferase reporter gene assay; format: cell-based
T3 sequence (P03372 whole entry): T1 sequence (whole entry)
Outline: (§1)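 HepG2 cells were grown in DMEM with 10% FBS and transfected with a 3×ERE-luciferase reporter plus an ERα or ERβ expression vector. The next day cells were moved to phenol red-free medium with 10% charcoal-dextran-stripped FBS, plated at 20 000 cells/well and left overnight. Ligand was then added as a 12-point dose curve from 10 μM to 100 pM. Luciferase was read after 24 h, normalized to DMSO as 0% and the top of the E2 curve as 100%.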

[3] = molecular target: T1, Estrogen receptor (Homo sapiens); experiment: Agonist activity at ERalpha (unknown origin) expressed in human HepG2 cells assessed as transcriptional activation after 24 hrs by ERE-luciferase reporter gene assay relative to 17beta-estradiol; format: cell-based
Outline: (§2)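 HepG2 cells were cotransfected with a 3×ERE-luciferase reporter (10 μg) plus an ERα or ERβ expression vector (1.6 μg) per 10 cm dish. The next day they were replated at 20 000 cells/well in phenol red-free medium with 10% charcoal-dextran-stripped FBS and held overnight. Cells were then dosed over a 12-point range of 10 μM to 100 pM. Luciferase was read after 24 h, with DMSO set as 0% and the top of the E2 curve as 100%.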

Estrogen receptor beta [4] = molecular target: T2, Estrogen receptor beta; experiment: Agonist activity at ERbeta (unknown origin) expressed in human HepG2 cells assessed as transcriptional activation after 24 hrs by ERE-luciferase reporter gene assay; format: cell-based; outline: as §1
Estrogen receptor beta [5] = molecular target: T2, Estrogen receptor beta; experiment: Agonist activity at ERbeta (unknown origin) expressed in human HepG2 cells assessed as transcriptional activation after 24 hrs by ERE-luciferase reporter gene assay relative to 17beta-estradiol; format: cell-based; outline: as §2
[6] = molecular target: T1, Estrogen receptor (Homo sapiens); experiment: Antagonist activity at ERalpha (unknown origin) expressed in human HepG2 cells assessed as inhibition of transcriptional activation after 24 hrs by ERE-luciferase reporter gene assay relative to 17beta-estradiol; format: cell-based
Outline: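 Antagonist mode used HepG2 cells cotransfected with a 3×ERE-luciferase reporter plus an ERα expression vector and steroid-deprived in phenol red-free medium with 10% charcoal-dextran-stripped FBS. Cells received 10 nM estradiol together with increasing compound concentrations across a 10 μM to 100 pM dose curve. Luciferase was measured after 24 h and normalized to DMSO (0%) and the top of the E2 curve (100%).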

Estrogen receptor beta [7] = molecular target: T2, Estrogen receptor beta; experiment: Antagonist activity at ERbeta (unknown origin) expressed in human HepG2 cells assessed as inhibition of 17beta-estradiol-induced transcriptional activation after 24 hrs by ERE-luciferase reporter gene assay; format: cell-based
Outline: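 ERβ-transfected, steroid-deprived HepG2 cells carrying a 3×ERE-luciferase reporter were co-treated with 10 nM estradiol and test ligand over a range of 10 μM to 100 pM. Luciferase was read after 24 h, with each plate normalized to DMSO (0%) and the maximal E2 response (100%). IC50 and % efficacy were derived from the dose curves.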

HepG2 = experiment: Agonist activity at ERalpha (unknown origin) harboring N-terminal AF1 domain deleted mutant expressed in human HepG2 cells assessed as transcriptional activation after 24 hrs by ERE-luciferase reporter gene assay; format: cell-based

T2 sequence (Q92731 whole entry): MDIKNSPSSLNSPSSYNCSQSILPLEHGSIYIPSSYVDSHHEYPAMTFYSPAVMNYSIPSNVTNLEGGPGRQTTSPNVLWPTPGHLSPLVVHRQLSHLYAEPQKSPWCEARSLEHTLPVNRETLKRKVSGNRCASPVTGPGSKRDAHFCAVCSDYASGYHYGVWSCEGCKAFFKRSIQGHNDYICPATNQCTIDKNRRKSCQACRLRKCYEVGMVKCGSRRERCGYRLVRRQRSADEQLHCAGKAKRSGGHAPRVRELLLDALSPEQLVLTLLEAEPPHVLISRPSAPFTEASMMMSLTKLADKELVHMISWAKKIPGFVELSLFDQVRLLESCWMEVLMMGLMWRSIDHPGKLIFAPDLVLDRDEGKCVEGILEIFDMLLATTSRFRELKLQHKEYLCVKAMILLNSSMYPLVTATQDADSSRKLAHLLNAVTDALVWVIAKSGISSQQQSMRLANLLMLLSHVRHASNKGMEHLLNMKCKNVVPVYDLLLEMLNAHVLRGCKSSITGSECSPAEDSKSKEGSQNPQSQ

With Oc1ccc(/C(=N\c2ccc(Cl)cc2)c2ccc(O)cc2O)cc1 the RBA [1] was 15.5%, the RBA (Estrogen receptor beta [2]) was 38.1% and the Selectivity ratio (Homo sapiens) was 2.5. The EC50 (Estrogen receptor) was 4 nM, the Efficacy [3] was 114% and the EC50 (Estrogen receptor beta [4]) was 385 nM. The Efficacy (Estrogen receptor beta [5]) was 19%, the Efficacy [6] was 123% and the IC50 (Estrogen receptor beta [7]) was 180 nM. For the same molecule, the Activity (HepG2) was “inactive”.
